ChEMBL document CHEMBL5724801, “EUbOPEN Chemogenomics Library - Multiplex” (2024)
Several values for one entry are separate records, joined by “and”; a condition that tells them apart may be missing. Equal values may be shown once.

Test system: HEK-293T
Experiment: Multiplex assay against HEK293T
Format: toxicity, cell-based
Settings: human
Method in brief: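 Live cells were stained at seeding with Hoechst33342, BioTracker Green Microtubule Cytoskeleton Dye, MitoTracker Red and Annexin V Alexa Fluor 680, then imaged on a CQ1 microscope at 37°C and 5% CO2 after compound addition. CellPathfinder machine-learning gating split cells into Hoechst high-intensity objects or normal cells. Normal cells were split into healthy, pyknosed or fragmented nuclei, and pyknosed cells into mitotic or apoptotic. Tubulin, mitochondrial-mass and membrane-permeability phenotypes are per cents of healthy-nucleus cells.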

[1] = 12 h, 1 µM, compound concentration 1 uM
[2] = 12 h, 10 µM, compound concentration 10 uM
[3] = 24 h, 1 µM, compound concentration 1 uM
[4] = 24 h, 10 µM, compound concentration 10 uM
[5] = 48 h, 1 µM, compound concentration 1 uM
[6] = 48 h, 10 µM, compound concentration 10 uM

## COc1ccc2c(c1OCc1ccccc1)C[C@@H](C(=O)O)N(C(=O)C(c1ccccc1)c1ccccc1)C2 [OLODANRIGAN]
[1]
  Population Apoptotic (%): 39% and 43%
  Population Fragmented Nuclei (%): 6% and 7%
  Population Healthy Nuclei (%): 82% and 81%
  Population Hoechst High Intensity Objects (%): 7%
  Population Membrane Permeable-Phenotype (%): 0%
  Population Mitochondria Different-Phenotype (%): 44% and 48%
  Population Mitotic Cells (%): 60% and 56%
  Population Normal (%): 92%
  Population Pyknosed Nuclei (%): 11% and 10%
  Population Tubulin-Different-Phenotype (%): 21% and 17%
  Total Cell Count: 419 and 409
[2]
  Population Apoptotic (%): 45% and 44%
  Population Fragmented Nuclei (%): 6% and 4%
  Population Healthy Nuclei (%): 81% and 83%
  Population Hoechst High Intensity Objects (%): 6% and 3%
  Population Membrane Permeable-Phenotype (%): 0%
  Population Mitochondria Different-Phenotype (%): 42% and 58%
  Population Mitotic Cells (%): 54% and 55%
  Population Normal (%): 93% and 96%
  Population Pyknosed Nuclei (%): 12%
  Population Tubulin-Different-Phenotype (%): 35% and 27%
  Total Cell Count: 389 and 368
[3]
  Population Apoptotic (%): 46% and 19%
  Population Fragmented Nuclei (%): 11% and 10%
  Population Healthy Nuclei (%): 78% and 81%
  Population Hoechst High Intensity Objects (%): 3% and 6%
  Population Membrane Permeable-Phenotype (%): 0% and 1%
  Population Mitochondria Different-Phenotype (%): 24% and 30%
  Population Mitotic Cells (%): 53% and 80%
  Population Normal (%): 96% and 93%
  Population Pyknosed Nuclei (%): 10% and 8%
  Population Tubulin-Different-Phenotype (%): 15% and 14%
  Total Cell Count: 614 and 521
[4]
  Population Apoptotic (%): 40% and 43%
  Population Fragmented Nuclei (%): 7% and 10%
  Population Healthy Nuclei (%): 78% and 79%
  Population Hoechst High Intensity Objects (%): 6%
  Population Membrane Permeable-Phenotype (%): 0%
  Population Mitochondria Different-Phenotype (%): 34% and 57%
  Population Mitotic Cells (%): 59% and 56%
  Population Normal (%): 93%
  Population Pyknosed Nuclei (%): 13% and 9%
  Population Tubulin-Different-Phenotype (%): 32% and 28%
  Total Cell Count: 456 and 414
[5]
  Population Apoptotic (%): 26% and 22%
  Population Fragmented Nuclei (%): 13% and 15%
  Population Healthy Nuclei (%): 80% and 79%
  Population Hoechst High Intensity Objects (%): 2%
  Population Membrane Permeable-Phenotype (%): 0%
  Population Mitochondria Different-Phenotype (%): 15% and 18%
  Population Mitotic Cells (%): 73% and 77%
  Population Normal (%): 97%
  Population Pyknosed Nuclei (%): 5%
  Population Tubulin-Different-Phenotype (%): 11% and 10%
  Total Cell Count: 1083 and 818
[6]
  Population Apoptotic (%): 32% and 39%
  Population Fragmented Nuclei (%): 12%
  Population Healthy Nuclei (%): 78% and 80%
  Population Hoechst High Intensity Objects (%): 5% and 6%
  Population Membrane Permeable-Phenotype (%): 0%
  Population Mitochondria Different-Phenotype (%): 22% and 32%
  Population Mitotic Cells (%): 67% and 60%
  Population Normal (%): 94% and 93%
  Population Pyknosed Nuclei (%): 8% and 7%
  Population Tubulin-Different-Phenotype (%): 15% and 18%
  Total Cell Count: 659 and 534

## Cc1cc(NC(=O)NCCN2CCC(O)(Cc3ccccc3)CC2)c2ccccc2n1 [PALOSURAN]
[1]
  Population Apoptotic (%): 36% and 48%
  Population Fragmented Nuclei (%): 7% and 9%
  Population Healthy Nuclei (%): 77% and 81%
  Population Hoechst High Intensity Objects (%): 6% and 9%
  Population Membrane Permeable-Phenotype (%): 0%
  Population Mitochondria Different-Phenotype (%): 42% and 57%
  Population Mitotic Cells (%): 63% and 52%
  Population Normal (%): 93% and 90%
  Population Pyknosed Nuclei (%): 14% and 8%
  Population Tubulin-Different-Phenotype (%): 25% and 26%
  Total Cell Count: 373 and 326
[2]
  Population Apoptotic (%): 38% and 61%
  Population Fragmented Nuclei (%): 5%
  Population Healthy Nuclei (%): 81% and 75%
  Population Hoechst High Intensity Objects (%): 8%
  Population Membrane Permeable-Phenotype (%): 0%
  Population Mitochondria Different-Phenotype (%): 53% and 76%
  Population Mitotic Cells (%): 61% and 38%
  Population Normal (%): 91%
  Population Pyknosed Nuclei (%): 12% and 18%
  Population Tubulin-Different-Phenotype (%): 41% and 42%
  Total Cell Count: 461 and 346
[3]
  Population Apoptotic (%): 17% and 46%
  Population Fragmented Nuclei (%): 9% and 10%
  Population Healthy Nuclei (%): 78% and 76%
  Population Hoechst High Intensity Objects (%): 6% and 4%
  Population Membrane Permeable-Phenotype (%): 0%
  Population Mitochondria Different-Phenotype (%): 24% and 45%
  Population Mitotic Cells (%): 82% and 53%
  Population Normal (%): 93% and 95%
  Population Pyknosed Nuclei (%): 11% and 13%
  Population Tubulin-Different-Phenotype (%): 19% and 14%
  Total Cell Count: 511 and 343
[4]
  Population Apoptotic (%): 35% and 51%
  Population Fragmented Nuclei (%): 8% and 7%
  Population Healthy Nuclei (%): 79% and 83%
  Population Hoechst High Intensity Objects (%): 4% and 6%
  Population Membrane Permeable-Phenotype (%): 0%
  Population Mitochondria Different-Phenotype (%): 43% and 64%
  Population Mitotic Cells (%): 64% and 48%
  Population Normal (%): 95% and 93%
  Population Pyknosed Nuclei (%): 11% and 9%
  Population Tubulin-Different-Phenotype (%): 32% and 26%
  Total Cell Count: 598 and 396
[5]
  Population Apoptotic (%): 19% and 32%
  Population Fragmented Nuclei (%): 15% and 13%
  Population Healthy Nuclei (%): 79% and 81%
  Population Hoechst High Intensity Objects (%): 3%
  Population Membrane Permeable-Phenotype (%): 1% and 0%
  Population Mitochondria Different-Phenotype (%): 16% and 24%
  Population Mitotic Cells (%): 80% and 67%
  Population Normal (%): 96%
  Population Pyknosed Nuclei (%): 5%
  Population Tubulin-Different-Phenotype (%): 12% and 15%
  Total Cell Count: 938 and 552
[6]
  Population Apoptotic (%): 29% and 41%
  Population Fragmented Nuclei (%): 15% and 9%
  Population Healthy Nuclei (%): 75% and 84%
  Population Hoechst High Intensity Objects (%): 5% and 4%
  Population Membrane Permeable-Phenotype (%): 0%
  Population Mitochondria Different-Phenotype (%): 34% and 42%
  Population Mitotic Cells (%): 70% and 58%
  Population Normal (%): 94% and 95%
  Population Pyknosed Nuclei (%): 8% and 6%
  Population Tubulin-Different-Phenotype (%): 17% and 19%
  Total Cell Count: 874 and 570
